High-throughput results from PubChem BioAssay.
TRPC6 inhibitor – inhibitors of mouse TRPC6 channel. Q61143. HEK293-TRPC6, membrane potential dye, ACh-evoked depolarization; active compounds read low. B-score at 10 µM. hit rate 1.1% among 310,000. AID 2553;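 active = B-score under library mean minus 3 SD, initial fluorescence not abnormally high, positive integrated signal ratio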;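 also: B-score derived from integrated fluorescence ratio over the kinetic read; more negative B-score means stronger inhibition of depolarization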
TRPC4 block – blocks the mouse TRPC4 cation channel; Q9QUQ5; B-score at 10 µM; HEK293 TRPC4beta/mu-opioid, DAMGO-evoked Fluo4 calcium flux; active compounds read low; hit rate 0.39% among 300,000;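 active = B-score over 3 SD under the library average, no early fluorescence shift, positive overall ratio signal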
Target sequence (Q9QUQ5 whole entry, looked up): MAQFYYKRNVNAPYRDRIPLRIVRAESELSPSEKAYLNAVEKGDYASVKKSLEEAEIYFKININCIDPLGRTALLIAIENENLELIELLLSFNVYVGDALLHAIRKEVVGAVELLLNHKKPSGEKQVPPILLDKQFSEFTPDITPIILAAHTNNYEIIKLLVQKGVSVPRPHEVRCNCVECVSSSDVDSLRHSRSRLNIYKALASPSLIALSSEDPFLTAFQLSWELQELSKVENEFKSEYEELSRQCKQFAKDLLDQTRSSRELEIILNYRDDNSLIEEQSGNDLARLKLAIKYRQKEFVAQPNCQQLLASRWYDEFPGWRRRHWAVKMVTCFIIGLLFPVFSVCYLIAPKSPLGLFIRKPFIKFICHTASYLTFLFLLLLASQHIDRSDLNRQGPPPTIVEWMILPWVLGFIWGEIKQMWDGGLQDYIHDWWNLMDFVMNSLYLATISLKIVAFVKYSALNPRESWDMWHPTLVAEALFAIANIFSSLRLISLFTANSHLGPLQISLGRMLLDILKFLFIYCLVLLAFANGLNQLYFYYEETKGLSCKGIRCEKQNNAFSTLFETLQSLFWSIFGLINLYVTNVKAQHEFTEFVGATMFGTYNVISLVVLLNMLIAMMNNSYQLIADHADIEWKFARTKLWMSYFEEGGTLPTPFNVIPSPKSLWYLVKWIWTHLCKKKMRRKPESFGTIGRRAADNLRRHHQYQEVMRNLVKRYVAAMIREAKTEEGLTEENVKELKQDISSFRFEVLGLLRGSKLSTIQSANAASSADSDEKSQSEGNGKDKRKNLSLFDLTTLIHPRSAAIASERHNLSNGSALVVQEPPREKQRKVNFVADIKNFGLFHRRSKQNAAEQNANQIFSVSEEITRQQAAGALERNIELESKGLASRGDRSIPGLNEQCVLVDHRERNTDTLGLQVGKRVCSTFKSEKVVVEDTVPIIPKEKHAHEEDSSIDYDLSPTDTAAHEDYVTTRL
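System: stable TRPC4beta/mu-opioid receptor HEK293 cells; Dosing: single-point compound dosing; Measured by: Fluo4 Ca2+ flux fluorescence; Read-out basis: per-well B score of integrated baseline-normalized Fluo4 ratio.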
TRPC6 act – activators of mouse TRPC6 channel | Q61143 | HEK293-TRPC6 membrane potential dye fluorescence; active compounds read high | B-score at 10 µM | hit rate 0.13% among 310,000;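 active = B-score of the integrated fluorescence ratio above library mean plus 3 SD, and starting fluorescence ratio within library mean plus 5 SD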;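 also: higher score means more depolarization so channel activation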
TRPC4 potent – TRPC4 (mouse) allosteric potentiation; Q9QUQ5; HEK293 TRPC4beta/mu-opioid, DAMGO EC20, Fluo-4 Ca2+ flux; active compounds read high; B-score at 10 µM; hit rate 0.42% among 310,000;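 active = B-score of calcium response area above 5 SD of library B-scores, with initial fluorescence ratio within 5 SD of library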
TRPC4 act – activators of mouse TRPC4 channel; AID 2237; B-score at 10 µM; Q9QUQ5; hit rate 0.49% among 310,000; HEK293 TRPC4beta/mu-opioid, Fluo4 calcium fluorescence; active compounds read high;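 active = B-score above 5 SD of library B-scores, and initial fluorescence ratio not above library mean plus 5 SD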;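 also: positive B-score marks a calcium rise read as TRPC4 activation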
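System: HEK293 cells stably co-expressing mouse TRPC4beta and mu-opioid receptor; Schedule: Fluo4 dye loading 45 min at room temperature, 110 s recording; Detection: Fluo4 fluorescence, kinetic; Evaluation: B-scored integrated calcium fluorescence ratio; Controls: buffer (low) and maximal DAMGO (high).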
TRPC4 spec 2 – mouse TRPC4 off-target activity of TRPC6 inhibitors, second screen | hit rate 42% among 920 | HEK293 TRPC4/MOR, membrane potential dye fluorescence; channel activated by saturating DAMGO dose | inhibition, % at 10 µM | shares compounds with TRPC6 inhibitor;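 active = compounds whose fluorescence signal differed from control wells by over 3 SD, either direction, in both duplicate plates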
TRPC4 spec – tests whether TRPC6 inhibitors also affect mouse TRPC4; shares compounds with TRPC6 inhibitor; HEK293 TRPC4/mu-opioid, membrane potential fluorescence; activity change, negative = inhibition, % at 10 µM; hit rate 61% among 920; AID 2777;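 active = rise or fall in signal beyond 3 SD of buffer-only wells in both replicate plates, either sign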;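 also: integrated kinetic ratio of fluorescence range over baseline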
HEK293 MPD ctr 2-1 – parental HEK293 nonspecific activity of TRPC6 inhibitors, second screen. parental HEK293 membrane potential dye fluorescence; maximal acetylcholine challenge after compound addition. shares compounds with TRPC6 inhibitor. signal change vs control, % at 10 µM. hit rate 31% among 920;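 active = membrane potential signal moving either way by over 3 SD of the maximum-effect control, in both duplicate plates, meaning non-specific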
HEK293 MPD ctr-1 – parental HEK293 nonspecific activity of TRPC6 inhibitors; parental HEK293 membrane potential dye fluorescence; hit rate 60% among 920; shares compounds with TRPC6 inhibitor; AID 2780; membrane potential signal change, % at 10 µM;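 active = membrane potential signal shifting up or down by more than 3 SD of buffer-only wells, on both duplicate plates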
HEK293 MPD ctr-2 – parental HEK293 nonspecific activity of TRPC6 modulators; shares compounds with TRPC6 inhibitor; membrane potential dye fluorescence; membrane potential signal change, % at 10 µM; hit rate 51% among 2,400; AID 488924;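 active = membrane potential signal moves up or down beyond 5 SD from buffer-only wells, on both duplicate plates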
HEK293 MPD ctr 2-2 – second check of TRPC6 modulator effects in parental HEK293 cells. shares compounds with TRPC6 inhibitor. membrane potential dye fluorescence; after compound, maximal acetylcholine stimulation. inhibition, % at 10 µM. hit rate 14% among 2,400. AID 488926;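 active = membrane potential signal drops by more than 5 SD from the mean control signal, in both duplicate plates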
TRPC4/MOR mod – tests whether TRPC6 modulators also affect mouse TRPC4; shares compounds with TRPC6 inhibitor; HEK293 TRPC4/mu-opioid, membrane potential fluorescence; percent change from control (negative = decrease, positive = increase), % at 10 µM; hit rate 69% among 2,400;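 active = membrane potential signal moved up or down beyond 5 SD of buffer control wells, in both duplicate plates, actives on both sides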
TRPC4/MOR inh 2 – mouse TRPC4 off-target activity of TRPC6 modulators, second screen; shares compounds with TRPC6 inhibitor; HEK293 TRPC4/mu-opioid, membrane potential dye fluorescence; stimulated with maximal-effect DAMGO; inhibition, % at 10 µM; hit rate 55% among 2,400; AID 488928;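 active = drop in membrane potential signal beyond 5 SD of the control wells in both duplicate plates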;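 also: TRPC4 counter screen for TRPC6 hits run under conditions tuned for TRPC6 not TRPC4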
TRPC6 block conf – mouse TRPC6 inhibitor confirmation. inhibition, % at 10 µM. shares compounds with TRPC6 inhibitor. HEK293-TRPC6, membrane potential dye, ACh-evoked depolarization. hit rate 43% among 3,300;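 active = fluorescence ratio falls more than 5 SD below the full-stimulation control mean, in both duplicate runs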;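 also: integrated fluorescence ratio of peak minus minimum over baseline after agonist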
TRPC6 act conf – confirmation of mouse TRPC6 activators; shares compounds with TRPC6 inhibitor; HEK293-TRPC6 membrane potential dye fluorescence, FDSS; activation, % at 10 µM; hit rate 11% among 2,800; AID 488961;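 active = ratio signal rise beyond 5 SD above unstimulated control wells' mean, seen in both duplicate runs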
Large screens that a line does not name were inactive (follow-up assays come after a bar, where shown). Sampled rows, rich in hits. Any-hit rate of the full collection: about 2.3%.

Cc1sc2ncnc(NCC3(N4CCOCC4)CCCCC3)c2c1C	none
CCCC[N+](CC#Cc1ccccc1)(CCCC)CCCS(=O)(=O)[O-]	none
O=C(CSc1nnc(NC(=O)c2ccccc2)s1)NCc1ccco1	none
COc1cc(OC)cc(C(=O)N[C@H](C(=O)Nc2nc3ccc(S(C)(=O)=O)cc3s2)C(C)C)c1	none
NC(=O)NC(=O)COC(=O)/C=C/c1cccc(Br)c1	none
O=C(CSc1nncs1)Nc1nccs1	none
CC1CC(C)CN(C(=O)c2ccc3c(c2NCCO)C(=O)c2ccccc2C3=O)C1 (stereo not given)	TRPC6 inhibitor -6.96 | HEK293 MPD ctr-2 -245.5% | HEK293 MPD ctr 2-2 inactive | TRPC4/MOR mod -45.0% | TRPC4/MOR inh 2 80.0% | TRPC6 block conf 68.5% | TRPC6 act conf inactive
CC1CCN(C2=C(NS(=O)(=O)c3ccc(Cl)cc3)C(=O)c3ccccc3C2=O)CC1	TRPC6 inhibitor -6.5 | HEK293 MPD ctr-2 inactive | HEK293 MPD ctr 2-2 inactive | TRPC4/MOR mod -10% | TRPC4/MOR inh 2 52% | TRPC6 block conf inactive | TRPC6 act conf inactive
COc1ccc2nc(C)cc(N3CCN(c4ccccc4)CC3)c2c1	TRPC6 inhibitor -5.1 | HEK293 MPD ctr-2 -174% | HEK293 MPD ctr 2-2 inactive | TRPC4/MOR mod -41% | TRPC4/MOR inh 2 68% | TRPC6 block conf inactive | TRPC6 act conf inactive
Cc1ccc2nc(C)cc(NCCO)c2c1	TRPC6 inhibitor -8.4 | HEK293 MPD ctr-2 -282% | HEK293 MPD ctr 2-2 81% | TRPC4/MOR mod -48% | TRPC4/MOR inh 2 54% | TRPC6 block conf 58% | TRPC6 act conf inactive
COc1ccc(OC)c(C(=O)c2ccc(C(=O)Nc3cccc4ccccc34)cc2)c1	none
CCOC(=O)C1CCCN(C2=C(NS(=O)(=O)c3ccc(Br)cc3)C(=O)c3ccccc3C2=O)C1 (stereo not given)	none
O=C(Cc1ccc(Br)cc1)Nc1ccccc1Sc1ccccc1	none
Cc1cccn2c(=O)c3cc(C(=O)NCc4ccco4)c(=N)n(C4CCCCC4)c3nc12	TRPC6 inhibitor -6.76 | HEK293 MPD ctr-2 -160.5% | HEK293 MPD ctr 2-2 inactive | TRPC4/MOR mod -38.5% | TRPC4/MOR inh 2 34.0% | TRPC6 block conf inactive | TRPC6 act conf inactive
CN(C)CCCNc1nc2sc3c(c2c(=O)n1CCc1ccccc1)CCCCC3	TRPC6 inhibitor -7 | TRPC4 spec 2 74% | TRPC4 spec -11% | HEK293 MPD ctr 2-1 inactive | HEK293 MPD ctr-1 inactive | TRPC6 block conf inactive | TRPC6 act conf inactive
Cc1ccc(NC(=O)CN(C)C(=O)Cc2c(Cl)cccc2Cl)cc1	none
CCCCC(Sc1nc(N)c(NC(=O)c2ccco2)c(=O)[nH]1)C(=O)O (stereo not given)	none
CC1CCN(CCc2nc3cc(NS(=O)(=O)c4ccccc4)ccc3n2C)CC1	none
Cc1ccc(NC(=O)C2CCN(S(=O)(=O)c3ccc4[nH]c(=O)oc4c3)CC2)cc1F	TRPC6 inhibitor -5.8 | HEK293 MPD ctr-2 inactive | HEK293 MPD ctr 2-2 inactive | TRPC4/MOR mod inactive | TRPC4/MOR inh 2 inactive | TRPC6 block conf inactive | TRPC6 act conf inactive
CC(C)(C)C(=O)Cn1c(=N)n(Cc2ccccc2Cl)c2ccccc21	TRPC6 inhibitor -5.54 | HEK293 MPD ctr-2 164.0% | HEK293 MPD ctr 2-2 inactive | TRPC4/MOR mod 22.5% | TRPC4/MOR inh 2 77.0% | TRPC6 block conf 48.0%
COC(=O)CSc1cccc2c1C(=O)CC2c1ccccc1 (stereo not given)	TRPC6 inhibitor -7.69 | TRPC4 spec 2 inactive | TRPC4 spec 1.9% | HEK293 MPD ctr 2-1 inactive | HEK293 MPD ctr-1 3.3% | TRPC6 block conf inactive
Cc1cc(/C=N/NC(N)=S)c(C)n1-c1ccc(Cl)c(Cl)c1	none
CCOC(=O)c1sc2ncnc(N3CCN(C)CC3)c2c1C	TRPC6 inhibitor -5.51 | HEK293 MPD ctr-2 -118.0% | HEK293 MPD ctr 2-2 inactive | TRPC4/MOR mod -19.5% | TRPC4/MOR inh 2 34.0% | TRPC6 block conf inactive | TRPC6 act conf inactive
N#CCCN(C(=O)COC(=O)CCc1c[nH]c2ccccc12)c1ccc(F)cc1	none
Cc1cc(C)c2nc(C)cc(Nc3ccc(C(=O)NCCO)cc3)c2c1	TRPC6 inhibitor -10.4 | TRPC4 spec 2 inactive | TRPC4 spec -19.9% | HEK293 MPD ctr 2-1 -46.5% | HEK293 MPD ctr-1 -307.5% | TRPC6 block conf 56.2% | TRPC6 act conf inactive
Cc1cccn2c(=O)c3cc(C#N)c(=NC(=O)c4cccs4)n(CC(C)C)c3nc12	none
OCC1(CCc2ccccc2)CCN(C/C=C/c2ccccc2)CC1	none
